Experimental findings from PubChem BioAssay are described below.

SMILES strings stand for the structures. The source made the active and inactive calls.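 Rule for the calls, unless noted: active = GFP response above 150% of the DMSO level; inconclusive = fewer than 70 events counted for a yeast strain; inactive = the rest.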

Test [1] in a line: hit retest on RPL19A-GFP reporter strain – cell-based, S. cerevisiae, flow cytometry, cherry picks, mother/daughter gates, confirmation (AID 2270;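 active = GFP response below 50% of the DMSO control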). Conditions: 3 h, at 10 µM, stronger effect = lower value, 100 = same GFP as DMSO wells. Background: A flow cytometer gives signals particle by particle.
The nature of test [2]: yeast TOR pathway reporter LAP4-GFP change – cell-based, cherry picks, flow cytometry, mother/daughter gates, confirmation (AID 2271;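 active = GFP response above 150% of the DMSO control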;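 note: ratio of sample to DMSO plate mean so 100% equals DMSO level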). Conditions: S. cerevisiae LAP4-GFP strain, 3 h, at 10 µM, stronger effect = higher value, 100 means same as DMSO control. The method, boiled down: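 Measured by: GFP by flow cytometry. Test system: GFP-fusion yeast strain. Input: yeast cells seeded at OD600 of 0.2. Timing: 30 °C, 3 h compound incubation, rotating. Buffer or medium: synthetic complete medium for yeast. Benchmarks: DMSO-only negative wells, rapamycin 400 ng/mL positive wells. Compound: 10 µM single dose.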

The nature of test [3]: TOR pathway reporter MEP2-GFP, retest of hits – S. cerevisiae, flow cytometry GFP, cherry picks, confirmation (AID 2272;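 active = GFP response above 150% of the DMSO control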;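 note: ratio of well signal to plate DMSO mean so 100% equals DMSO level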). The following applies: S. cerevisiae MEP2-GFP strain, 3 h, at 10 µM, stronger effect = higher value.
Test [4] can be described thus: yeast AGP1-GFP fluorescence change, single-dose – cell-based, flow cytometry, S. cerevisiae, cherry picks, confirmation (AID 2273).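 Note: median GFP channel fluorescence over the whole cell population gate.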 The following applies: S. cerevisiae AGP1-GFP strain, 3 h, at 10 µM.
The nature of test [5]: TOR pathway CIT2 reporter hit retest – S. cerevisiae, GFP fusion, cherry picks, mother/daughter gates, confirmation (AID 2274). The following applies: S. cerevisiae CIT2-GFP strain, flow cytometry, 3 h, at 10 µM, stronger effect = higher value.
Setting [6] is: measured here: daughter cell gate.
Setting [7] is: measured here: mother cell gate.
Where [8] appears, read: measured here: daughter cell gate response.
Setting [9] is: measured here: mother cell gate response.

`Cc1ccc(C(=O)N2c3ccccc3NC(=O)C2C)cc1` (stereo not given): the GFP response vs DMSO was 99.9% (inactive) in test [1], 98.1% in test [1] (setting [6]), 100% in test [1] (setting [7]) and 100% (inactive) in test [3]. Further, the values for the GFP response relative to DMSO in test [2], in test [2] (setting [8]) and in test [2] (setting [9]) were 102% (inactive), 98.7% and 105%, respectively. The GFP response, % of DMSO is 100% (inactive) in test [4], 97.8% (inactive) in test [5], 94.8% in test [5] (setting [6]) and 98.7% in test [5] (setting [7]).
For the compound `NC(=O)c1ccc(Oc2ccc(-c3nnco3)cc2)c([N+](=O)[O-])c1`, the GFP response vs DMSO in test [1] was 98.4% (inactive); in test [1] (setting [6]), 100%; in test [1] (setting [7]) it was 99.1%; in test [3], 100% (inactive). In addition, the GFP response relative to DMSO was 93.8% (inactive) in test [2], 95.6% in test [2] (setting [8]) and 94.2% in test [2] (setting [9]). For the same compound, the GFP response, % of DMSO was 98.7% (inactive) in test [4], 110% (inactive) in test [5], 105% in test [5] (setting [6]) and 112% in test [5] (setting [7]).
Regarding `O=C(O/N=C(\c1ccccc1)c1ccncc1)c1ccccc1Cl`, the GFP response vs DMSO in test [1] was 77% (inactive); in test [1] (setting [6]) it was 74.3%; in test [1] (setting [7]) it was 79.7%; in test [3], 91% (inactive). The results for the GFP response relative to DMSO in test [2], in test [2] (setting [8]) and in test [2] (setting [9]) were 119% (inactive), 118% and 123%, respectively. Besides, the GFP response, % of DMSO is 91.8% (inactive) in test [4], 68.1% (inactive) in test [5], 69.2% in test [5] (setting [6]) and 69.2% in test [5] (setting [7]).
Turning to `Cc1nn(C)cc1C(C)NC(=O)c1cc(COc2ccc(F)c(F)c2)on1` (stereo not given), the GFP response vs DMSO was 101% (inactive) in test [1], 100% in test [1] (setting [6]), 102% in test [1] (setting [7]) and 100% (inactive) in test [3]. Further, the results for the GFP response relative to DMSO in test [2], in test [2] (setting [8]) and in test [2] (setting [9]) were 93.8% (inactive), 94.1% and 96.2%, respectively. The GFP response, % of DMSO in test [4] is 93.7% (inactive); in test [5], 97.8% (inactive); in test [5] (setting [6]) it was 98.1%; in test [5] (setting [7]) it was 97.7%.
`COC(=O)NC1CCC(CC2CCC(NC(=O)OC)CC2)CC1` (stereo not given): the GFP response vs DMSO in test [1] was 99% (inactive); in test [1] (setting [6]), 98.9%; in test [1] (setting [7]), 99.4%; in test [3], 100% (inactive). Further, the GFP response relative to DMSO in test [2] is 92.8% (inactive); in test [2] (setting [8]), 92.8%; in test [2] (setting [9]), 92.9%. Also, the GFP response, % of DMSO is 94.7% (inactive) in test [4], 103% (inactive) in test [5], 105% in test [5] (setting [6]) and 103% in test [5] (setting [7]).
As to `O=C(NCc1ccccn1)c1cc(-c2ccc(Cl)cc2)oc1C(F)(F)F`, the GFP response vs DMSO in test [1] is 99.5% (inactive); in test [1] (setting [6]) it was 98.4%; in test [1] (setting [7]), 99.8%; in test [3] it was 100% (inactive). Also, the GFP response relative to DMSO is 103% (inactive) in test [2], 106% in test [2] (setting [8]) and 102% in test [2] (setting [9]). The GFP response, % of DMSO in test [4] is 99.4% (inactive); in test [5] it was 102% (inactive); in test [5] (setting [6]), 98.1%; in test [5] (setting [7]) it was 101%.
Turning to `CCOc1ccc(C(Nc2cccnc2)c2cc(Cl)c3cccnc3c2O)cc1` (stereo not given), the GFP response vs DMSO in test [1] is 99.6% (inactive); in test [1] (setting [6]) it was 104%; in test [1] (setting [7]) it was 95.6%; in test [3], 122% (inactive). The GFP response relative to DMSO is 164% (active) in test [2], 144% in test [2] (setting [8]) and 170% in test [2] (setting [9]). In addition, the GFP response, % of DMSO in test [4] was 93.9% (inactive); in test [5], 101% (inactive); in test [5] (setting [6]) it was 108%; in test [5] (setting [7]), 94.9%.
As to `CCc1oc2ccccc2c1C(=O)CCN1CCCCC1`, the GFP response vs DMSO is 99.6% (inactive) in test [1], 98.4% in test [1] (setting [6]), 99.6% in test [1] (setting [7]) and 101% (inactive) in test [3]. The results for the GFP response relative to DMSO in test [2], in test [2] (setting [8]) and in test [2] (setting [9]) were 102% (inactive), 99.1% and 103%, respectively. The GFP response, % of DMSO in test [4] was 101% (inactive); in test [5] it was 98.8% (inactive); in test [5] (setting [6]) it was 99.2%; in test [5] (setting [7]), 96.8%.
As to `Cc1cc(NC(=O)c2cccnc2Cl)ccc1NC(=O)c1cc2ccccc2o1`, the GFP response vs DMSO in test [1] was 98% (inactive); in test [1] (setting [6]), 97.1%; in test [1] (setting [7]) it was 94.5%; in test [3] it was 105% (inactive). Besides, the GFP response relative to DMSO is 103% (inactive) in test [2], 101% in test [2] (setting [8]) and 104% in test [2] (setting [9]). In addition, the GFP response, % of DMSO in test [4] was 98.8% (inactive); in test [5], 103% (inactive); in test [5] (setting [6]), 97.4%; in test [5] (setting [7]) it was 103%.
Take `CC(C)C(=O)NC(c1cccs1)c1cc([N+](=O)[O-])c2cccnc2c1O` (stereo not given): the GFP response vs DMSO in test [1] was 95.8% (inactive); in test [1] (setting [6]) it was 95.2%; in test [1] (setting [7]) it was 95.8%; in test [3], 94.7% (inactive). Further, the results for the GFP response relative to DMSO in test [2], in test [2] (setting [8]) and in test [2] (setting [9]) were 101% (inactive), 99.1% and 99.4%, respectively. For the same compound, the GFP response, % of DMSO in test [4] is 101% (inactive); in test [5] it was 98.8% (inactive); in test [5] (setting [6]) it was 101%; in test [5] (setting [7]) it was 99.3%.
With `COc1ccc(N2CCN(C(=O)c3ccccc3)CC2)c([N+](=O)[O-])c1`, the GFP response vs DMSO in test [1] was 101% (inactive); in test [1] (setting [6]) it was 98.8%; in test [1] (setting [7]) it was 103%; in test [3], 107% (inactive). The GFP response relative to DMSO in test [2] is 106% (inactive); in test [2] (setting [8]), 104%; in test [2] (setting [9]), 108%. The GFP response, % of DMSO in test [4] was 102% (inactive); in test [5], 91.5% (inactive); in test [5] (setting [6]) it was 93.8%; in test [5] (setting [7]) it was 96.8%.
For the compound `O=[N+]([O-])c1cc(C(F)(F)F)ccc1NCCc1ccccn1`, the GFP response vs DMSO is 98.8% (inactive) in test [1], 99.3% in test [1] (setting [6]), 99.7% in test [1] (setting [7]) and 102% (inactive) in test [3]. Moreover, the GFP response relative to DMSO in test [2] was 96.5% (inactive); in test [2] (setting [8]) it was 92.2%; in test [2] (setting [9]), 96.5%. The GFP response, % of DMSO was 98.9% (inactive) in test [4], 106% (inactive) in test [5], 106% in test [5] (setting [6]) and 106% in test [5] (setting [7]).
With `NC(N)=N/N=C/c1ccc(OCc2ccc(Cl)cc2Cl)cc1`, the GFP response vs DMSO in test [1] is 88.9% (inactive); in test [1] (setting [6]), 82.8%; in test [1] (setting [7]), 87.2%; in test [3] it was 105% (inactive). Also, the GFP response relative to DMSO in test [2] was 115% (inactive); in test [2] (setting [8]) it was 106%; in test [2] (setting [9]) it was 121%. In addition, the GFP response, % of DMSO in test [4] was 99.1% (inactive); in test [5], 85.5% (inactive); in test [5] (setting [6]) it was 80.7%; in test [5] (setting [7]), 84.3%.
With `COc1ccc(/C=N/Nc2nc(-c3cccnc3)nc3ccccc23)cc1OC`, the GFP response vs DMSO in test [1] is 100% (inactive); in test [1] (setting [6]), 99.3%; in test [1] (setting [7]), 102%; in test [3], 137% (inactive). For the same compound, the results for the GFP response relative to DMSO in test [2], in test [2] (setting [8]) and in test [2] (setting [9]) were 129% (inactive), 130% and 129%, respectively. For the same compound, the GFP response, % of DMSO in test [4] was 104% (inactive); in test [5], 144% (inactive); in test [5] (setting [6]) it was 143%; in test [5] (setting [7]) it was 141%.
On to `CCOC(=O)c1cnn(-c2cc(C)nc3c(-c4ccccc4)cnn23)c1N`, for which the GFP response vs DMSO in test [1] is 96.7% (inactive); in test [1] (setting [6]), 98.1%; in test [1] (setting [7]), 95.4%; in test [3], 103% (inactive). The GFP response relative to DMSO in test [2] was 92.9% (inactive); in test [2] (setting [8]), 92.9%; in test [2] (setting [9]) it was 94.4%. Also, the GFP response, % of DMSO was 89.3% (inactive) in test [4], 98.6% (inactive) in test [5], 97.6% in test [5] (setting [6]) and 98.2% in test [5] (setting [7]).
